According to ChEMBL document CHEMBL2062469, “1-(2-Mercaptobenzenesulfonyl)-3-hydroxyguanidines--novel potent antiproliferatives, synthesis and in vitro biological activity” (2012):

Legend:
Format in all cases: functional
[1] = tested on: MDA-MB-231; test: Cytostatic activity against human MDA-MB-231/ATCC cells
Procedure, shortened: (§1)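 NCI-60 human tumor cell line screen run by the US National Cancer Institute under the NIH Developmental Therapeutics Program protocol. A single-dose prescreen at 10 µM came first. Selected compounds then went into the 5-dose assay. Cytostatic activity is reported as GI50 (µM).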

[2] = tested on: 786-0; test: Cytostatic activity against human 786-0 cells; procedure, shortened: as §1
[3] = tested on: SK-MEL-28; test: Cytostatic activity against human SK-MEL-28 cells; procedure, shortened: as §1
[4] = tested on: Malme-3M; test: Cytostatic activity against human MALME-3M cells; procedure, shortened: as §1
[5] = tested on: NCI-H23; test: Cytostatic activity against human NCI-H23 cells; procedure, shortened: as §1
[6] = tested on: HCT-116; test: Cytostatic activity against human HCT116 cells; procedure, shortened: as §1
[7] = tested on: OVCAR-3; test: Cytostatic activity against human OVCAR3 cells; procedure, shortened: as §1
[8] = tested on: COLO 205; test: Cytostatic activity against human COLO205 cells; procedure, shortened: as §1
[9] = tested on: Hs-578T; test: Cytostatic activity against human Hs 578T cells; procedure, shortened: as §1
[10] = tested on: MDA-MB-468; test: Cytostatic activity against human MDA-MB-468 cells; procedure, shortened: as §1
[11] = tested on: HOP-92; test: Cytostatic activity against human HOP92 cells; procedure, shortened: as §1
[12] = tested on: SF-539; test: Cytostatic activity against human SF539 cells; procedure, shortened: as §1
[13] = tested on: SR; test: Cytostatic activity against human SR cells
Procedure, shortened: (§2)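 Human tumour cell lines from the NCI-60 panel, tested at the US National Cancer Institute under the NIH Developmental Therapeutics Program protocol. A single-dose prescreen at 10 µM came first. Selected compounds then went to a 5-dose assay, which gave GI50 and TGI values in µM.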

[14] = tested on: NCI-H322M; test: Cytostatic activity against human NCI-H322M cells; procedure, shortened: as §1
[15] = tested on: HT-29; test: Cytostatic activity against human HT-29 cells; procedure, shortened: as §1
[16] = tested on: NCI-H226; test: Cytostatic activity against human NCI-H226 cells; procedure, shortened: as §1
[17] = tested on: SW-620; test: Cytostatic activity against human SW620 cells; procedure, shortened: as §2
[18] = tested on: UO-31; test: Cytostatic activity against human UO31 cells; procedure, shortened: as §2
[19] = tested on: OVCAR-8; test: Cytostatic activity against human OVCAR8 cells; procedure, shortened: as §1
[20] = tested on: NCI/ADR-RES; test: Cytostatic activity against human NCI-ADR-RES cells; procedure, shortened: as §1
[21] = tested on: ACHN; test: Cytostatic activity against human ACHN cells; procedure, shortened: as §1
[22] = tested on: IGROV-1; test: Cytostatic activity against human IGROV1 cells; procedure, shortened: as §1
[23] = tested on: HCC 2998; test: Cytostatic activity against human HCC2998 cells; procedure, shortened: as §1
[24] = tested on: M14; test: Cytostatic activity against human M14 cells; procedure, shortened: as §1
[25] = tested on: LOX IMVI; test: Cytostatic activity against human LOXIMVI cells; procedure, shortened: as §1
[26] = tested on: SK-OV-3; test: Cytostatic activity against human SKOV3 cells; procedure, shortened: as §1
[27] = tested on: NCI-H460; test: Cytostatic activity against human NCI-H460 cells; procedure, shortened: as §1
[28] = tested on: HCT-15; test: Cytostatic activity against human HCT15 cells; procedure, shortened: as §1
[29] = tested on: NCI-H522; test: Cytostatic activity against human NCI-H522 cells; procedure, shortened: as §1
[30] = tested on: SF-268; test: Cytostatic activity against human SF268 cells; procedure, shortened: as §1
[31] = tested on: SNB-75; test: Cytostatic activity against human SNB75 cells; procedure, shortened: as §2
[32] = tested on: MCF7; test: Cytostatic activity against human MCF7 cells; procedure, shortened: as §1
[33] = tested on: RXF 393; test: Cytostatic activity against human RXF393 cells; procedure, shortened: as §1
[34] = tested on: OVCAR-5; test: Cytostatic activity against human OVCAR5 cells; procedure, shortened: as §1
[35] = tested on: SNB-19; test: Cytostatic activity against human SNB19 cells; procedure, shortened: as §1
[36] = tested on: SN12C; test: Cytostatic activity against human SN12C cells; procedure, shortened: as §1
[37] = tested on: A498; test: Cytostatic activity against human A498 cells; procedure, shortened: as §1
[38] = Cytostatic activity against human […] cells; procedure, shortened: as §1
[39] = tested on: PC-3; test: Cytostatic activity against human PC3 cells; procedure, shortened: as §1
[40] = tested on: SF-295; test: Cytostatic activity against human SF295 cells; procedure, shortened: as §1
[41] = tested on: UACC-257; test: Cytostatic activity against human UACC257 cells; procedure, shortened: as §2
[42] = tested on: MDA-MB-435; test: Cytostatic activity against human MDA-MB-435 cells; procedure, shortened: as §1
[43] = tested on: HOP-62; test: Cytostatic activity against human HOP62 cells; procedure, shortened: as §1
[44] = tested on: MOLT-4; test: Cytostatic activity against human MOLT4 cells; procedure, shortened: as §1
[45] = tested on: UACC-62; test: Cytostatic activity against human UACC62 cells; procedure, shortened: as §2
[46] = tested on: BT-549; test: Cytostatic activity against human BT549 cells; procedure, shortened: as §1
[47] = tested on: CAKI-1; test: Cytostatic activity against human Caki1 cells; procedure, shortened: as §1
[48] = tested on: K562; test: Cytostatic activity against human K562 cells; procedure, shortened: as §1
[49] = tested on: DU-145; test: Cytostatic activity against human DU145 cells; procedure, shortened: as §1
[50] = tested on: SK-MEL-2; test: Cytostatic activity against human SK-MEL-2 cells; procedure, shortened: as §1
[51] = tested on: SK-MEL-5; test: Cytostatic activity against human SK-MEL-5 cells; procedure, shortened: as §1
[52] = tested on: CCRF-CEM; test: Cytostatic activity against human CCRF-CEM cells; procedure, shortened: as §1
[53] = tested on: OVCAR-4; test: Cytostatic activity against human OVCAR4 cells; procedure, shortened: as §1
[54] = tested on: T47D; test: Cytostatic activity against human T47D cells; procedure, shortened: as §2
[55] = tested on: U-251; test: Cytostatic activity against human U251 cells; procedure, shortened: as §2
[56] = tested on: KM12; test: Cytostatic activity against human KM12 cells; procedure, shortened: as §1
[57] = tested on: EKVX; test: Cytostatic activity against human EKVX cells; procedure, shortened: as §1

`N=C(NO)NS(=O)(=O)c1cc(-c2nc(-c3ccccc3)no2)c(Cl)cc1SCc1ccccc1` showed a GI50 [1] of 2.03 µM, a TGI [1] of 5.24 µM and a GI50 [2] of 2.75 µM. For the same molecule, the TGI [2] was 7.06 µM, the GI50 [3] was 1.71 µM and the TGI [3] was 3.46 µM. For the same molecule, the GI50 [4] was 1.8 µM, the TGI [4] was 7.42 µM and the GI50 [5] was 1.86 µM. The TGI [5] was 4.36 µM, the GI50 [6] was 1.67 µM and the TGI [6] was 3.32 µM. The GI50 [7] was 1.69 µM, the TGI [7] was 3.12 µM and the GI50 [8] was 1.86 µM. The TGI [8] was 3.39 µM, the GI50 [9] was 2.55 µM and the TGI [9] was 6.36 µM. The GI50 [10] was 1.56 µM, the TGI [10] was 3.04 µM and the GI50 [11] was 1.99 µM. It also gave a TGI [11] of 9.01 µM, a GI50 [12] of 2.72 µM and a TGI [12] of 6.44 µM. The GI50 [13] was 1.43 µM, the TGI [13] was 5.88 µM and the GI50 [14] was 3.48 µM. For the same molecule, the TGI [14] was 16.2 µM, the GI50 [15] was 1.9 µM and the TGI [15] was 3.49 µM. For the same molecule, the GI50 [16] was 2.23 µM, the TGI [16] was 4.8 µM and the GI50 [17] was 1.68 µM. For the same molecule, the TGI [17] was 3.21 µM, the GI50 [18] was 1.4 µM and the TGI [18] was 7.64 µM. For the same molecule, the GI50 [19] was 1.72 µM, the TGI [19] was 3.82 µM and the GI50 [20] was 2.06 µM. The TGI [20] was 5.05 µM, the GI50 [21] was 2.02 µM and the TGI [21] was 3.9 µM. For the same molecule, the GI50 [22] was 2.38 µM, the TGI [22] was 7.53 µM and the GI50 [23] was 2.01 µM. It also gave a TGI [23] of 4.03 µM, a GI50 [24] of 2.15 µM and a TGI [24] of 4.39 µM. The GI50 [25] was 1.63 µM, the TGI [25] was 4.09 µM and the GI50 [26] was 2.2 µM. For the same molecule, the TGI [26] was 4.55 µM, the GI50 [27] was 1.94 µM and the TGI [27] was 3.95 µM. It also gave a GI50 [28] of 1.79 µM, a TGI [28] of 3.83 µM and a GI50 [29] of 1.32 µM. It also gave a TGI [29] of 2.97 µM, a GI50 [30] of 1.74 µM and a TGI [30] of 3.95 µM. It also gave a GI50 [31] of 1.22 µM, a TGI [31] of 3.94 µM and a GI50 [32] of 1.45 µM. For the same molecule, the TGI [32] was 2.97 µM, the GI50 [33] was 1.52 µM and the TGI [33] was 2.97 µM. For the same molecule, the GI50 [34] was 2.07 µM, the TGI [34] was 5.31 µM and the GI50 [35] was 3.56 µM. It also gave a TGI [35] of 18.7 µM, a GI50 [36] of 1.53 µM and a TGI [36] of 3.27 µM. The GI50 [37] was 2.57 µM, the TGI [37] was 7.85 µM and the GI50 [38] was 2.34 µM. The TGI [38] was 9.03 µM, the GI50 [39] was 1.79 µM and the TGI [39] was 3.88 µM. For the same molecule, the GI50 [40] was 2.05 µM, the TGI [40] was 5.79 µM and the GI50 [41] was 1.68 µM. It also gave a TGI [41] of 3.53 µM, a GI50 [42] of 1.51 µM and a TGI [42] of 3.08 µM. It also gave a GI50 [43] of 2.23 µM, a TGI [43] of 5.12 µM and a GI50 [44] of 1.45 µM. It also gave a TGI [44] of 3.74 µM, a GI50 [45] of 1.84 µM and a TGI [45] of 3.83 µM. It also gave a GI50 [46] of 2.45 µM, a TGI [46] of 5.23 µM and a GI50 [47] of 1.67 µM. The TGI [47] was 3.65 µM, the GI50 [48] was 1.87 µM and the TGI [48] was 4.74 µM. The GI50 [49] was 1.71 µM, the TGI [49] was 3.17 µM and the GI50 [50] was 1.96 µM. The TGI [50] was 4.03 µM, the GI50 [51] was 1.48 µM and the TGI [51] was 2.86 µM. For the same molecule, the GI50 [52] was 1.91 µM, the TGI [52] was 5.3 µM and the GI50 [53] was 1.6 µM. It also gave a TGI [53] of 4.06 µM, a GI50 [54] of 1.7 µM and a TGI [54] of 3.48 µM. The GI50 [55] was 1.36 µM, the TGI [55] was 2.84 µM and the GI50 [56] was 1.77 µM. The TGI [56] was 3.55 µM, the GI50 [57] was 1.36 µM and the TGI [57] was 2.71 µM.
